Where a name gives a salt, the structure may show the parent alone. Read-outs that look alike come from different tables or passages of the source.
What was measured:
LPA1 receptor = LPA1 receptor (Cricetulus griseus, UniProt G3HUC7); format: cell-based, Chinese hamster; conditions: CHOK1/Gα15/GCaMP6s-CAAX
CaV3.2 = CaV3.2 (Homo sapiens, UniProt O95180); format: cell-based; conditions: GCaMP6s-CAAX FLIPR, CRC, EC10 KCl
Procedure, shortened: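 Inducible HEK293 CaV3.2/Kir2.3/GCaMP6s-CAAX cells, with no antibiotics in assay plates. Doxycycline (1 μg/mL) induction, 16k/well, 2 days at 37 °C, then ~60 min at room temperature in buffer of 133 mM NaCl, 10 HEPES, 10 glucose, 4 KCl, 1 CaCl2, pH 7.3. […] Peak response over baseline after each addition.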

CaV3.3 = CaV3.3 (Homo sapiens, UniProt Q9P0X4); assay: cell-based; format: cell-based; conditions: for potentiator activity at CaV3.3: GCaMP6s-CAAX FLIPR, CRC, EC10 KCl
CaV3.3, sequence (Q9P0X4 whole entry): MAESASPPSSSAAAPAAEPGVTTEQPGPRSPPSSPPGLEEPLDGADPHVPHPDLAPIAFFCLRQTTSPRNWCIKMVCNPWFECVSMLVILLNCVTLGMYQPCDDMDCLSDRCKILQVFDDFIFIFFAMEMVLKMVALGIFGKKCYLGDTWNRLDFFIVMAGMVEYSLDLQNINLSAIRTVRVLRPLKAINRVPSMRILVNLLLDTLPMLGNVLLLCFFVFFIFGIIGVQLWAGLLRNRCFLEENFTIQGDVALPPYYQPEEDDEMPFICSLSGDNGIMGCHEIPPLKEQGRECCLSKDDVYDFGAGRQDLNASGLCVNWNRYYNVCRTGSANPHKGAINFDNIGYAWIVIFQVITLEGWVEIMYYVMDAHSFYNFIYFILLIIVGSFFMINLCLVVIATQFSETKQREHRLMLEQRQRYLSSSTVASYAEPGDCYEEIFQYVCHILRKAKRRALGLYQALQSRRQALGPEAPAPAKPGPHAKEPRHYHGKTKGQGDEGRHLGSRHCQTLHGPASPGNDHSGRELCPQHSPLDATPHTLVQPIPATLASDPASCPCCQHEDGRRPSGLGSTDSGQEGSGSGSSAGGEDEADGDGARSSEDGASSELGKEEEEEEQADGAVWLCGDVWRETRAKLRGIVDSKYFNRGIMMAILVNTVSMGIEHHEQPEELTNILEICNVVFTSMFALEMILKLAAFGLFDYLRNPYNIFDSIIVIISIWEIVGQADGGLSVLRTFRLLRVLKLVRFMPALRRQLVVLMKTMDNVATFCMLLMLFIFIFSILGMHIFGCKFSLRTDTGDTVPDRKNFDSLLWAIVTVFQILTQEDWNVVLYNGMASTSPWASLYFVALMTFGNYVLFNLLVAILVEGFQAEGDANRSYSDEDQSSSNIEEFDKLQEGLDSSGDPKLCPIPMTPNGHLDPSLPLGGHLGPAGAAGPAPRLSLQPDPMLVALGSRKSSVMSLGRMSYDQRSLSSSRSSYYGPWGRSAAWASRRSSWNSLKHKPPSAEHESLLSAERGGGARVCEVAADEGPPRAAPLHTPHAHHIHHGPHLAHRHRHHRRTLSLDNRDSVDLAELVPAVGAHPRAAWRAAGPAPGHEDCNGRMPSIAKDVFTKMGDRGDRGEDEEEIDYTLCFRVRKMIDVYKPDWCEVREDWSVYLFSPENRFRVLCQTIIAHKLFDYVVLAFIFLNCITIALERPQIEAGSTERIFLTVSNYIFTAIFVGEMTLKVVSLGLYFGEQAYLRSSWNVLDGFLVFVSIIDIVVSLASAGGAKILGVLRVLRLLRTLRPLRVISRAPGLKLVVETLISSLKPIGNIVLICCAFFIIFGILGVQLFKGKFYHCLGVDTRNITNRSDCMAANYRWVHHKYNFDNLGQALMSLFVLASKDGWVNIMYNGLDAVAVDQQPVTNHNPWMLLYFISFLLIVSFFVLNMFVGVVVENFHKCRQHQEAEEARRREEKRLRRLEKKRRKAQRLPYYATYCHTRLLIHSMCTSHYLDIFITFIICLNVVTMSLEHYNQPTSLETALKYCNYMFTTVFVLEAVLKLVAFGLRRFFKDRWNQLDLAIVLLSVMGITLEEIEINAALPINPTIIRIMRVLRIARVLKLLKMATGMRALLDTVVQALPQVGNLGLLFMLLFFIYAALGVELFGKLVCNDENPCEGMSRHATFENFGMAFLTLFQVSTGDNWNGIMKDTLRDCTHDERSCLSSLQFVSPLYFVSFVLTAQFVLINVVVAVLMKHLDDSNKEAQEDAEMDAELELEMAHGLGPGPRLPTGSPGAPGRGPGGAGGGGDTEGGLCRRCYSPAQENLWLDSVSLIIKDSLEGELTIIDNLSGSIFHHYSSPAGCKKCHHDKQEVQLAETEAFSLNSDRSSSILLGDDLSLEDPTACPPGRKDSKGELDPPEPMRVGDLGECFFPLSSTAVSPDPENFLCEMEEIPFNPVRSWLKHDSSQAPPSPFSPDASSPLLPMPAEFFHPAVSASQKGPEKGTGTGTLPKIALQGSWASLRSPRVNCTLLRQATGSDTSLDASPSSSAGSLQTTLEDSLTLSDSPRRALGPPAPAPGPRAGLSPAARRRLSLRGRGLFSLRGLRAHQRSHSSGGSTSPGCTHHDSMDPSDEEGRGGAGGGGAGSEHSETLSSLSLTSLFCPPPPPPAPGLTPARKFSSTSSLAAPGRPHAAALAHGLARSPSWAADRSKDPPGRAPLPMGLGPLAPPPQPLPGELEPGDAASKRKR

CaV3.1 = CaV3.1 (Homo sapiens, UniProt O43497); format: cell-based; conditions: GCaMP6s-CAAX FLIPR, CRC, low CaCl2
CaV3.1, sequence (O43497 whole entry): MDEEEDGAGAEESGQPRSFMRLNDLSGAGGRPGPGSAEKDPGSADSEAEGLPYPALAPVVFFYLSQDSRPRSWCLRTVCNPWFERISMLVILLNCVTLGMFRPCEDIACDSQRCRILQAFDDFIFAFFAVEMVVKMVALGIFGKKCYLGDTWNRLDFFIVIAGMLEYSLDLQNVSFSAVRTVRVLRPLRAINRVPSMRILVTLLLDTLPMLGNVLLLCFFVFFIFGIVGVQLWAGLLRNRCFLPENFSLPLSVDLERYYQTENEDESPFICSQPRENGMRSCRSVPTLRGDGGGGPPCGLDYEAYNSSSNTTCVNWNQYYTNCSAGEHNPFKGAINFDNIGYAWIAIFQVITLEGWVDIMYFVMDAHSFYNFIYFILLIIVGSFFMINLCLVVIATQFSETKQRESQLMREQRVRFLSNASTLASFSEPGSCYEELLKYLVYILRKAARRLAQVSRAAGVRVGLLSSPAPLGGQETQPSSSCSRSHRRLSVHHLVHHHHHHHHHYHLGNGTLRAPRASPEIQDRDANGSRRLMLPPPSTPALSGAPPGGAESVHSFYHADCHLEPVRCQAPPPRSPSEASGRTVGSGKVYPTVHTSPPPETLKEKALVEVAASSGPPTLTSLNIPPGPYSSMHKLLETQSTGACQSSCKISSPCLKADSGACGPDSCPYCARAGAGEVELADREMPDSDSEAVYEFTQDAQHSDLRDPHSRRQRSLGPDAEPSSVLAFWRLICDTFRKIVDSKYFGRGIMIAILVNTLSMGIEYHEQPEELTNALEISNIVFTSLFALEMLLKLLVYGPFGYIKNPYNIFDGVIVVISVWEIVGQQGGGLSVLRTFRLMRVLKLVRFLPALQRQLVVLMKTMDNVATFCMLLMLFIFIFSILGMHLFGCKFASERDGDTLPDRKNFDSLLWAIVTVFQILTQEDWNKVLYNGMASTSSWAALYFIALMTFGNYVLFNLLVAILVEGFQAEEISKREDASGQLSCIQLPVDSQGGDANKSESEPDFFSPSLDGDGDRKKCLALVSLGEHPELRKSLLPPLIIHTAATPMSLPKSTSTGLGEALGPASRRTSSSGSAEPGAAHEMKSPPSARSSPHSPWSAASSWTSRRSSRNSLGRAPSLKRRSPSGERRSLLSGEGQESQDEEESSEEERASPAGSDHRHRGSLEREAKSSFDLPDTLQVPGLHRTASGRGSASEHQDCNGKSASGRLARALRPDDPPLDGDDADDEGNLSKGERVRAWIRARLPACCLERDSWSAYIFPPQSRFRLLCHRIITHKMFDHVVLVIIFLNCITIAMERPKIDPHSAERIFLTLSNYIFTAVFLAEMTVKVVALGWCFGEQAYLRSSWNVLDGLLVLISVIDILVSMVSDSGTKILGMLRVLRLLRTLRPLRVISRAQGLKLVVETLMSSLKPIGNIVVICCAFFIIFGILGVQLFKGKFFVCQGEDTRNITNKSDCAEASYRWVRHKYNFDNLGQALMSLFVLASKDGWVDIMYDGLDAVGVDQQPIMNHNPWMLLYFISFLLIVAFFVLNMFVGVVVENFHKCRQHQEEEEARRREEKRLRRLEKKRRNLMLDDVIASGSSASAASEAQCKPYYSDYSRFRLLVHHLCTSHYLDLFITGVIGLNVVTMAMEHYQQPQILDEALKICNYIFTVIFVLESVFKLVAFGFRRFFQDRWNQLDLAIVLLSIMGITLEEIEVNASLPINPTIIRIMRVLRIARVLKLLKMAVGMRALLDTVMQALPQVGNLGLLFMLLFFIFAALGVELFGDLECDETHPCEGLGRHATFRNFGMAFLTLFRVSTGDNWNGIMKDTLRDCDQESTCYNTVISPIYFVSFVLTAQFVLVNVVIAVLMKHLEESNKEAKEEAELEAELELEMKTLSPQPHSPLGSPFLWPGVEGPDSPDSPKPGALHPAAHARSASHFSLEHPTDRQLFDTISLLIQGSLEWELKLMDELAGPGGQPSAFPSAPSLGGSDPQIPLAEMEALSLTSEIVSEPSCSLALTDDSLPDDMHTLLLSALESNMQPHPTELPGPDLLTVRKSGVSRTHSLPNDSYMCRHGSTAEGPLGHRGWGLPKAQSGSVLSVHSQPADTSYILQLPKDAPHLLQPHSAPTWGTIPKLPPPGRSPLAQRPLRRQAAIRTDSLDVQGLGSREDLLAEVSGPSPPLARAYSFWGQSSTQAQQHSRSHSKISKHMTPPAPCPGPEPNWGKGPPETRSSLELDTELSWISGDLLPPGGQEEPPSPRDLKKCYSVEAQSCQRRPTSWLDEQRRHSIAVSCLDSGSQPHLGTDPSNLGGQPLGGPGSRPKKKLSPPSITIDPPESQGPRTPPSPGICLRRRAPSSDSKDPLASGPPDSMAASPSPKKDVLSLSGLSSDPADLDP
Procedure, shortened: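 HEK293 cells co-expressing CaV3.1, Kir2.3 and GCaMP6s-CAAX in DMEM/F-12 GlutaMAX + 10% FBS + 1.25 μg/mL puromycin. Induced with 1 μg/mL doxycycline, seeded at 16k/well on poly-D-lysine and grown 2 days at 37 °C. Equilibrated ~60 min at room temperature in the dark in buffer (133 mM NaCl, 10 HEPES, 10 glucose, 4 KCl, 1 CaCl2, pH 7.3). Stimulated with 1.5 mM (low) or 5.0 mM (high) CaCl2 on FLIPR Tetra at room temperature; peak over baseline used.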

C3a receptor = C3a receptor (Cricetulus griseus, UniProt A0A061I1T5); format: cell-based, Chinese hamster; conditions: read-out: EC50, increase in fluorescence (C3a receptor); CHOK1/Gα15/GCaMP6s-CAAX
Procedure, shortened: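 CHOK1-Gα15 cells stably expressing GCaMP6s-CAAX, kept in F-12K + 10% FBS with hygromycin (100 μg/mL) and G-418 (700 μg/mL). Seeded at 16k/well and grown 2 days at 37 °C. Buffer was HBSS + 20 mM HEPES + 0.1% fatty-acid-free BSA, pH 7.3; 30 min at 37 °C in the dark. FLIPR Tetra at 37 °C: ex 470-495/em 515-575 nm, 1 Hz, two additions. Agonist was hC3a; antagonist mode used 20 nM hC3a. Peak over baseline, scaled from buffer (0%) to saturating agonist (100%). Four replicates, two experiments.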

LPA1 receptor, sequence (G3HUC7 1-364): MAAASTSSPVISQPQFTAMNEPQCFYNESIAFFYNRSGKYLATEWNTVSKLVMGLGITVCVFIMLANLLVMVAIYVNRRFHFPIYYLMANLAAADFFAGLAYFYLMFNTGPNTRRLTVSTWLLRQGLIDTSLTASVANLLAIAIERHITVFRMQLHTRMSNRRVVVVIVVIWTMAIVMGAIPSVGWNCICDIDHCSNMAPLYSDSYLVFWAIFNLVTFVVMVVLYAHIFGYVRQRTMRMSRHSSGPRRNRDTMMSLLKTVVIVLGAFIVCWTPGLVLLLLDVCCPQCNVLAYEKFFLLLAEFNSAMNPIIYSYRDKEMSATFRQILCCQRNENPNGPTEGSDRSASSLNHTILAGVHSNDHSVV

With `Cc1noc(-c2ccc(-c3ccc(CC(=O)O)cc3)cc2)c1NC(=O)O[C@H](C)c1ccccc1` [AM095] as the molecule, how does the IC50 (LPA1 receptor; read-out: IC50, block of LPA1-mediated signal, EC80 agonist) read?
Its IC50 is 0.24 ± 0.02 µM.

`CCOC(=O)C1=C(N2CCCCC2)C2(CC1=O)C(=O)N=C1C(C)=CC=CN12` (centres unmarked) [SAK3] was tested. Which “potentiator activity at CaV3.2” value (CaV3.2) did it give?
The value was “neither SAK3 (Figure 3D) nor ST-101 (Supporting Information Figure S3) displayed potentiator activity”.

What about the “potentiator activity at CaV3.3” value (CaV3.3) of the same molecule?
The value was “neither SAK3 (Figure 3D) nor ST-101 (Supporting Information Figure S3) displayed potentiator activity”.

What about the “potentiator activity at CaV3.1” value (CaV3.1) of the same molecule?
Its value is “neither SAK3 (Figure 3D) nor ST-101 (Supporting Information Figure S3) displayed potentiator activity”.

Which results are given for `O=C1N=C2C=CC=CN2C12Cc1ccccc1C2` [ST-101]?
potentiator activity at CaV3.2 (CaV3.2): neither SAK3 (Figure 3D) nor ST-101 (Supporting Information Figure S3) displayed potentiator activity; potentiator activity at CaV3.3 (CaV3.3): neither SAK3 (Figure 3D) nor ST-101 (Supporting Information Figure S3) displayed potentiator activity; potentiator activity at CaV3.1 (CaV3.1): neither SAK3 (Figure 3D) nor ST-101 (Supporting Information Figure S3) displayed potentiator activity

`CC1=C(C(=O)OC(C)C)C(c2cccc([N+](=O)[O-])c2)C(C(=O)OC2CN(C(c3ccccc3)c3ccccc3)C2)=C(N)N1` (centres unmarked) [azelnidipine] was tested. Which IC50 (CaV3.3) did it give?
Its IC50 is 26 µM.

How did the IC50 (CaV3.3) turn out when `Fc1ccc(C(c2ccc(F)cc2)N2CCN(C/C=C/c3ccccc3)CC2)cc1` [flunarizine dihydrochloride] was run?
Its IC50 is 1.2 µM.

With `CCOC(=O)Nc1ccc(NCc2ccc(F)cc2)nc1N` [flupirtine maleate] as the molecule, how does the IC50 (CaV3.3) read?
Its IC50 is 3.5 µM.

With `COC(=O)C1=C(C)NC(C)=C(C(=O)OC(C)(C)CN(C)CCC(c2ccccc2)c2ccccc2)C1c1cccc([N+](=O)[O-])c1` (centres unmarked) [lercanidipine hydrochloride] as the molecule, how does the IC50 (CaV3.3) read?
Its IC50 is 0.41 µM.

For `CN(C)C(=O)C(CCN1CCC(O)(c2ccc(Cl)cc2)CC1)(c1ccccc1)c1ccccc1` [loperamide hydrochloride], which IC50 (CaV3.3) is on record?
The IC50 was 1.3 µM.

For `CC(C)c1ccc(CC(=O)N[C@H](C)c2ccc(OCC(F)(F)F)cn2)cc1` [mk-8998], which IC50 (CaV3.3) is on record?
Its IC50 is 0.037 µM.

How did the IC50 (CaV3.3) turn out when `COC(=O)C1=C(C)NC(C)=C(C(=O)OCCN(C)Cc2ccccc2)C1c1cccc([N+](=O)[O-])c1` (centres unmarked) [nicardipine hydrochloride] was run?
Its IC50 is 2.1 µM.

Which IC50 (CaV3.3) does the source give for `CCOC(=O)C1=C(C)NC(C)=C(C(=O)OC)C1c1cccc([N+](=O)[O-])c1` (centres unmarked) [nitrendipine] here?
Its IC50 is 18 µM.

How did the IC50 (CaV3.3) turn out when `CCOC(=O)Nc1ccc(NCc2ccc(F)cc2)cc1N` [retigabine] was run?
The IC50 was 9.4 µM.

`C[C@@H](NC(=O)Cc1ccc(C2CC2)cc1)c1ccc(OCC(F)(F)F)cn1` [tta-a2] was tested. Which “effect on KCl-induced CaV3.3-dependent fluorescence signal” value (CaV3.3) did it give?
The value was “blocked”.

What about the IC50 (CaV3.3; read-out: IC50 against CaV3.3) of the same molecule?
The IC50 was 0.053 µM.

How did the EC50 (C3a receptor) turn out when human C3a [hC3a] was run?
Its EC50 is 0.0045 ± 0.0005 µM.

For lysoPA18:1, which EC50 (LPA1 receptor; read-out: EC50, increase in fluorescence (LPA1 receptor agonist)) is on record?
The EC50 was 1.01 ± 0.19 µM.

Source: publication PMC8923061 (ACS Pharmacology & Translational Science, 2022)
